The source of these data is ChEMBL document CHEMBL1140219, “Activation of p16 gene silenced by DNA methylation in cancer cells by phosphoramidate derivatives of 2'-deoxyzebularine” (2008).

The test system of assay [1] is T-24. Put plainly: Induction of p16 gene expression in human T24 cells at 100 uM after 8 days by real time PCR. Type of assay: functional, cell-based. A digest of the protocol: (§1)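 T24 or HCT15 cells were treated continuously for 8 days at 1, 10 or 100 μM, with or without 100 μM thymidine. Drug and medium were renewed every 2–3 days. T24 cells were grown in McCoy's 5A with 10% FCS. Total RNA (5 μg) was reverse transcribed with random primers. p16 mRNA was measured by real-time RT-PCR and normalized to GAPDH.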

Assay [2] concerns CFPAC-1. Put plainly: Induction of p16 gene expression in human Cf-Pac-1 cells at 100 uM after 8 days by real time PCR. Type of assay: functional, cell-based. A digest of the protocol:
(§2)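 Cf-Pac-1 cells in IMDM/10% FCS were seeded 3×10^5/dish and treated continuously for 8 days from 24 hr after seeding. Medium and drug were refreshed every 2–3 days, with 100 μM thymidine, lower thymidine, or 100 μM uridine added. Total RNA (5 μg) was reverse transcribed with MMLV RT and random primers. p16 mRNA was measured by real-time RT-PCR and normalized to GAPDH.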
In general terms: Real-time PCR tracks product formation cycle by cycle.

Assay [3] has as its system CFPAC-1. Put plainly: Induction of p16 gene expression in human Cf-Pac-1 cells at 10 uM after 8 days by real time PCR. Type of assay: functional, cell-based. A digest of the protocol: as §2
Assay [4] concerns T-24. Description: Induction of p16 gene expression in human T24 cells after 8 days by real time PCR in presence of […]. Type of assay: functional, cell-based. A digest of the protocol:
as §1

Assay [5] deals with CFPAC-1. Description: Induction of p16 gene expression in human Cf-Pac-1 cells at 1 uM after 8 days by real time PCR. Type of assay: functional, cell-based. In short, it runs like this:
as §2

Assay [6] concerns T-24. Put plainly: Induction of p16 gene expression in human T24 cells at 1 uM after 8 days by real time PCR. It counts as functional, cell-based. In short, it runs like this:
as §1

Assay [7] deals with T-24. Description: Induction of p16 gene expression in human T24 cells at 10 uM after 8 days by real time PCR. Type of assay: functional, cell-based. A digest of the protocol: as §1
The subject of assay [8] is CFPAC-1. Put plainly: Induction of p16 gene expression in human Cf-Pac-1 cells after 8 days by real time PCR in presence of 1 to 2 mM thymidine. It counts as functional, cell-based.
For assay [9], the system named is CFPAC-1. Put plainly: Induction of hypomethylation at CPG-rich region of p16 in human Cf-Pac-1 cells at 100 uM after 8 days by quantitative Ms-SNuPE in presence of 100 uM thymidine. It counts as functional, cell-based. A digest of the protocol: (§3)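 Cf-Pac-1 cells were treated with continuous redosing and received 100 μM thymidine. Genomic DNA (4 μg) was bisulfite-treated and then PCR-amplified: 94°C 3 min, then 40 cycles of 94°C/annealing/72°C, 45 s each. Annealing was 65°C for p16, 53°C for MAGEA1 and 58°C for D4Z4. Ms-SNuPE primer extension was 94°C 1 min, 50°C 30 s, 72°C 20 s.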

Assay [10] concerns CFPAC-1. Description: Cytotoxicity against human Cf-Pac-1 cells assessed as increase in cell population doubling time at 1 uM after 8 days in presence of 100 uM thymidine. Type of assay: functional. A digest of the protocol: (§4)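 Cf-Pac-1 cells grown in IMDM with 10% heat-inactivated FCS at 37°C, 5% CO2. Seeded 3×10^5 cells/10cm dish and treated 24 hr later. Medium and drug were renewed every 2–3 days. Cells were counted by Coulter counter every 2–3 days, with two plates averaged. Population doublings = log(harvested/seeded)/log2. Result is % increase in doubling time over untreated cells.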

In assay [11] the test system is CFPAC-1. Description: Induction of p16 gene expression in human Cf-Pac-1 cells at 10 uM by real time PCR in presence of […]. Type of assay: functional, cell-based. In short, it runs like this: as §2
In assay [12] the test system is CFPAC-1. Put plainly: Cytotoxicity against human Cf-Pac-1 cells assessed as increase in cell population doubling time at 10 uM after 8 days in presence of 100 uM thymidine. Type of assay: functional. A digest of the protocol: as §4
For assay [13], the system named is CFPAC-1. Description: Induction of hypomethylation at CPG-poor promoter region of MAGEA1 gene in human Cf-Pac-1 cells at 100 uM after 8 days by quantitative Ms-SNuPE in presence of 100 uM thymidine. It counts as functional, cell-based. A digest of the protocol:
as §3

Assay [14] deals with CFPAC-1. Put plainly: Induction of p16 gene expression in human Cf-Pac-1 cells at 100 uM by real time PCR in presence of […]. Type of assay: functional, cell-based. In short, it runs like this: as §2
The test system of assay [15] is CFPAC-1. Put plainly: Induction of hypomethylation at repeat sequence D4Z4 in human Cf-Pac-1 cells at 100 uM after 8 days by quantitative Ms-SNuPE in presence of 100 uM thymidine. It counts as functional, cell-based. In short, it runs like this:
as §3

Another assay relates to HCT-15. Put plainly: Induction of p16 gene expression in human HCT15 cells at 100 uM after 8 days by real time PCR in presence of […] thymidine. It counts as functional, cell-based. A digest of the protocol: as §1
Assay [16] relates to CFPAC-1. Put plainly: Cytotoxicity against human Cf-Pac-1 cells assessed as increase in cell population doubling time at 100 uM after 8 days in presence of 100 uM thymidine. Type of assay: functional. A digest of the protocol: as §4
Assay [17] has as its system CFPAC-1. Description: Induction of hypomethylation at repeat sequence D4Z4 in human Cf-Pac-1 cells at 10 uM after 8 days by quantitative Ms-SNuPE in presence of 100 uM thymidine. Type of assay: functional, cell-based. In short, it runs like this:
as §3

Assay [18] concerns CFPAC-1. Put plainly: Induction of hypomethylation at CPG-rich region of p16 in human Cf-Pac-1 cells at 10 uM after 8 days by quantitative Ms-SNuPE in presence of 100 uM thymidine. It counts as functional, cell-based. In short, it runs like this: as §3
The subject of assay [19] is CFPAC-1. Description: Induction of hypomethylation at CPG-poor promoter region of MAGEA1 gene in human Cf-Pac-1 cells at 10 uM after 8 days by quantitative Ms-SNuPE in presence of 100 uM thymidine. Type of assay: functional, cell-based. A digest of the protocol: as §3

Active and inactive are the calls of the source. The rule behind the calls is not given here.

In the case of `CCOC(=O)[C@H](C)NP(=O)(OC[C@H]1O[C@@H](n2cccnc2=O)C[C@@H]1O)Oc1ccc(Cl)cc1` (stereo partly specified), the result in the assay with T-24 [1], in the assay with CFPAC-1 [2], with CFPAC-1 [3], in the assay with T-24 [4], in the assay on CFPAC-1 [5] and in the assay on T-24 [6] was inactive. Moreover, the result with T-24 [7] and in the assay with CFPAC-1 [8] was inactive.
Consider `C[C@H](NP(=O)(OC[C@H]1O[C@@H](n2cccnc2=O)C[C@@H]1O)Oc1ccccc1)C(=O)OCc1ccccc1` (stereo partly specified), for which the result in the assay with T-24 [1], in the assay on CFPAC-1 [2], in the assay with CFPAC-1 [3], in the assay on CFPAC-1 [5], in the assay on T-24 [6] and in the assay with T-24 [7] was inactive. The result in the assay on CFPAC-1 [8] was inactive.
Turning to `COC(=O)[C@H](C)NP(=O)(OC[C@H]1O[C@@H](n2cccnc2=O)C[C@@H]1O)Oc1ccccc1` (stereo partly specified), the outcome with T-24 [1], with CFPAC-1 [2], in the assay on CFPAC-1 [3], in the assay on CFPAC-1 [5], with T-24 [6] and in the assay with T-24 [7] was inactive. Besides, in the assay on CFPAC-1 [8], the outcome was inactive.
Turning to `CCOC(=O)C(C)(C)NP(=O)(OC[C@H]1O[C@@H](n2cccnc2=O)C[C@@H]1O)Oc1cccc2ccccc12` (stereo partly specified), the result in the assay on CFPAC-1 [9], in the assay on CFPAC-1 [11], in the assay on CFPAC-1 [13], in the assay with CFPAC-1 [14] and in the assay with CFPAC-1 [15] was Active. Further, the Activity in the assay on CFPAC-1 [10] is 58%; in the assay with CFPAC-1 [12] it was 81%. The result with T-24 [1], with CFPAC-1 [2], with CFPAC-1 [3], in the assay on T-24 [4], in the assay on CFPAC-1 [5] and in the assay with T-24 [6] was inactive. In addition, the outcome in the assay with T-24 [7] and with CFPAC-1 [8] was inactive.
`COC(=O)[C@H](C)NP(=O)(OC[C@H]1O[C@@H](n2cccnc2=O)[C@@H](F)[C@@H]1O)Oc1ccccc1` (stereo partly specified): the result in the assay with T-24 [1], in the assay on CFPAC-1 [2], in the assay with CFPAC-1 [3], in the assay with CFPAC-1 [5], in the assay with T-24 [6] and in the assay on T-24 [7] was inactive. The outcome in the assay with CFPAC-1 [8] was inactive.
`CCOC(=O)[C@H](C)NP(=O)(OC[C@H]1O[C@@H](n2cccnc2=O)C[C@@H]1OP(=O)(N[C@@H](C)C(=O)OCC)Oc1ccc(Cl)cc1)Oc1ccc(Cl)cc1` (stereo partly specified): the outcome with T-24 [1], in the assay with CFPAC-1 [2], in the assay with CFPAC-1 [3], with T-24 [4], in the assay with CFPAC-1 [5] and with T-24 [6] was inactive. The outcome with T-24 [7] and with CFPAC-1 [8] was inactive.
With `O=c1ncccn1[C@@H]1O[C@H](CO)[C@@H](O)[C@H]1O` [ZEBULARINE], in the assay with HCT-15, the outcome was Active. Further, in the assay on CFPAC-1 [16], the Activity stood at 103%.
Take `C[C@H](NP(=O)(OC[C@H]1O[C@@H](n2cccnc2=O)[C@@H](F)[C@@H]1O)Oc1ccccc1)C(=O)OCc1ccccc1` (stereo partly specified): the result in the assay on T-24 [1], in the assay on CFPAC-1 [2], with CFPAC-1 [3], in the assay with CFPAC-1 [5], in the assay on T-24 [6] and in the assay with T-24 [7] was inactive. Also, the result with CFPAC-1 [8] was inactive.
In the case of `CC(C)(NP(=O)(OC[C@H]1O[C@@H](n2cccnc2=O)C[C@@H]1OP(=O)(NC(C)(C)C(=O)OCc1ccccc1)Oc1ccccc1)Oc1ccccc1)C(=O)OCc1ccccc1` (stereo partly specified), the outcome in the assay on T-24 [1], in the assay with CFPAC-1 [2], in the assay on CFPAC-1 [3], in the assay with T-24 [4], in the assay with CFPAC-1 [5] and in the assay with T-24 [6] was inactive. The result with T-24 [7] and with CFPAC-1 [8] was inactive.
Turning to `Cc1cn([C@H]2C[C@H](O)[C@@H](CO)O2)c(=O)[nH]c1=O` [DOXRIBTIMINE], in the assay on CFPAC-1 [16], the Activity turned out to be 0%.
In the case of `CC(C)(NP(=O)(OC[C@H]1O[C@@H](n2cccnc2=O)C[C@@H]1O)Oc1cccc2ccccc12)C(=O)OCc1ccccc1` (stereo partly specified), the outcome in the assay with CFPAC-1 [9], in the assay on CFPAC-1 [11], with CFPAC-1 [13], with CFPAC-1 [14] and in the assay on CFPAC-1 [15] was Active. Moreover, the result in the assay with T-24 [1], in the assay on CFPAC-1 [2], in the assay on CFPAC-1 [3], in the assay on T-24 [4], with CFPAC-1 [5] and with T-24 [6] was inactive. Also, the outcome in the assay with T-24 [7] and in the assay on CFPAC-1 [8] was inactive. For the same compound, the Activity is reported as 36% in the assay with CFPAC-1 [12] and 23% in the assay on CFPAC-1 [16].
On to `CC(C)(NP(=O)(OC[C@H]1O[C@@H](n2cccnc2=O)C[C@@H]1O)Oc1ccccc1)C(=O)OCc1ccccc1` (stereo partly specified), for which the result in the assay on T-24 [1], in the assay with CFPAC-1 [2], with CFPAC-1 [3], in the assay with T-24 [4], in the assay on CFPAC-1 [5] and in the assay with T-24 [6] was inactive. For the same compound, the result in the assay on T-24 [7] and with CFPAC-1 [8] was inactive.
For the compound `CCOC(=O)C(C)(C)NP(=O)(OC[C@H]1O[C@@H](n2cccnc2=O)C[C@@H]1OP(=O)(NC(C)(C)C(=O)OCC)Oc1cccc2ccccc12)Oc1cccc2ccccc12` (stereo partly specified), the result in the assay on CFPAC-1 [17], with CFPAC-1 [11], in the assay on CFPAC-1 [18], in the assay with CFPAC-1 [19] and in the assay on CFPAC-1 [16] was Active. Besides, the outcome with T-24 [1], in the assay on CFPAC-1 [2], in the assay with CFPAC-1 [3], with T-24 [4], in the assay on CFPAC-1 [5] and in the assay on T-24 [6] was inactive. The result in the assay on T-24 [7] and with CFPAC-1 [8] was inactive.
